Measured values as given in PubChem BioAssay AID488910 (Broad Institute, 2010).
Hit rate of the full screen: of about 20,000 compounds, about 25 (0.1%) were called active. The list comes from a sample in which actives are over-represented; it also holds similar structures and randomly drawn compounds. Unmarked numbers belong to inactive results.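 The calls were made as follows: active = mean replicate protection from cytokine-induced ATP loss at least 50% and at least 75% of replicates each reaching 50%; inconclusive = meets only one of the two criteria, mean or replicate share; inactive = fails both the mean and replicate share criteria.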

Assay: preservation of ATP in cytokine-treated beta cells – cell-based, ATP luminescence, single point, primary screen (AID 488910)
Settings: INS-1E cytokine-induced death, 48 h, at 10 µM, hits give high values, normalised: neutral wells 0, positive control 100
Outline: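 Assay system: INS-1E rat insulinoma cells. Amount: 8000 cells per well. Medium: phenol-red-free RPMI with 5% fetal bovine serum. Reagent: IL-1β, TNF-α and IFN-γ cytokine mix. Doses: one compound concentration, pin transfer. Schedule: 48 h co-treatment, 10 min post-lysis read. Detection: CellTiter-Glo luminescence measuring cellular ATP.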

Row | Compound | protection from cytokine-induced ATP loss [%]
1 | C[C@H]1CN([C@@H](C)CO)C(=O)c2cc(NS(=O)(=O)c3cccs3)ccc2O[C@@H]1CN(C)C(=O)Nc1ccccc1 | 10.2
2 | COC(=O)CCCCCCC(=O)N/N=C/c1c(OC)cc(O)cc1OC | 3.27
3 | C[C@@H]1CN([C@H](C)CO)C(=O)c2cccc(NC(=O)Nc3ccc4c(c3)OCO4)c2O[C@H]1CN(C)S(=O)(=O)c1ccc(Cl)cc1 | -2.56
4 | CNC[C@@H]1Oc2ccc(NS(=O)(=O)c3c(C)noc3C)cc2CC(=O)N([C@@H](C)CO)C[C@@H]1C | 0.843
5 | C[C@@H]1CN([C@@H](C)CO)C(=O)Cc2cc(NS(=O)(=O)c3cccs3)ccc2O[C@@H]1CN(C)S(=O)(=O)c1ccc(F)cc1 | 4.38
6 | C[C@@H]1CN([C@@H](C)CO)C(=O)c2cccc(NC(=O)C3CC3)c2O[C@@H]1CN(C)C | 3.84
7 | C[C@@H]1CN([C@@H](C)CO)C(=O)c2cccc(NS(=O)(=O)c3ccc(Cl)cc3)c2O[C@@H]1CN(C)C(=O)Nc1ccccc1 | 0.662
8 | COc1cc(Br)cc(/C=N/NC(=O)c2ccccn2)c1O | -83.9
9 | C[C@@H]1CN([C@H](C)CO)C(=O)c2cccc(NS(=O)(=O)c3ccccc3)c2O[C@@H]1CN(C)Cc1ccc(C(=O)O)cc1 | 2.31
10 | Cc1ccc(S(=O)(=O)N(C)C[C@@H]2Oc3c(NS(=O)(=O)c4ccc(F)cc4)cccc3C(=O)N([C@@H](C)CO)C[C@H]2C)cc1 | 15.4
11 | C[C@@H]1CN([C@@H](C)CO)C(=O)c2cc(NC(=O)CCCN(C)C)ccc2O[C@H]1CN(C)Cc1ccccc1 | -3.08
12 | C[C@@H]1CN([C@H](C)CO)C(=O)c2cccc(NC(=O)Nc3ccccc3)c2O[C@H]1CN(C)Cc1ccccc1 | 3.52
13 | C[C@H](CO)N1C[C@H](C)[C@H](CN(C)C)Oc2ccc(NC(=O)c3ccncc3)cc2CC1=O | 2
14 | C[C@H](CO)N1C[C@H](C)[C@H](CN(C)C(=O)Nc2ccc(C(F)(F)F)cc2)Oc2ccc(NS(=O)(=O)c3cn(C)cn3)cc2CC1=O | 19
15 | C[C@@H]1CN([C@@H](C)CO)C(=O)Cc2cc(NC(=O)Cn3cnnn3)ccc2O[C@@H]1CN(C)S(=O)(=O)c1cn(C)cn1 | 10.1
16 | C[C@@H]1CN([C@H](C)CO)C(=O)c2cc(NS(=O)(=O)c3ccccc3)ccc2O[C@H]1CN(C)S(=O)(=O)c1ccc(Cl)cc1 | -7.86
17 | C[C@H]1CN([C@@H](C)CO)C(=O)c2cc(NS(=O)(=O)c3ccc(Cl)cc3)ccc2O[C@H]1CN(C)Cc1ccc(Oc2ccccc2)cc1 | -11.4
18 | C[C@H]1CN([C@@H](C)CO)C(=O)Cc2cc(NC(=O)Nc3ccc(F)cc3)ccc2O[C@H]1CN(C)C(=O)Nc1ccc(C(F)(F)F)cc1 | -14.8
19 | CC(C)NC(=O)N(C)C[C@H]1Oc2c(NC(=O)Nc3ccc(F)cc3)cccc2C(=O)N([C@@H](C)CO)C[C@@H]1C | 12.3

Row | Compound | protection from cytokine-induced ATP loss [%]
20 | C[C@@H]1CN([C@@H](C)CO)C(=O)c2cc(NC(=O)CCN3CCOCC3)ccc2O[C@H]1CN(C)C(=O)NC1CCCCC1 | 5.18
21 | C[C@H]1CN([C@@H](C)CO)C(=O)c2cc(NC(=O)Cn3cnnn3)ccc2O[C@@H]1CN(C)C(=O)Nc1ccccc1 | 2.24
22 | C[C@@H]1CN([C@@H](C)CO)C(=O)c2cc(NS(C)(=O)=O)ccc2O[C@@H]1CN(C)C(=O)Nc1ccccc1 | -5.38
23 | Cc1ccc(S(=O)(=O)Nc2ccc3c(c2)C(=O)N([C@H](C)CO)C[C@H](C)[C@@H](CN(C)C(=O)Nc2ccc4c(c2)OCO4)OCCCC[C@@H](C)O3)cc1 | -3.08
24 | C[C@@H]1CN([C@H](C)CO)C(=O)c2cc(NS(=O)(=O)c3cn(C)cn3)ccc2O[C@H]1CN(C)S(=O)(=O)c1ccc(Cl)cc1 | 0.346
25 | CC(C)NC(=O)N(C)C[C@@H]1Oc2c(cccc2N(C)C)C(=O)N([C@@H](C)CO)C[C@H]1C | 10.2
26 | C[C@@H]1CN([C@H](C)CO)C(=O)Cc2cc(NC(=O)C3CCCCC3)ccc2O[C@@H]1CN(C)Cc1ccc(C(F)(F)F)cc1 | -23.1
27 | CC(C)NC(=O)Nc1cccc2c1O[C@@H](CN(C)Cc1ccc(C(=O)O)cc1)[C@@H](C)CN([C@H](C)CO)C2=O | 5.94
28 | CC(C)NC(=O)Nc1ccc2c(c1)CC(=O)N([C@H](C)CO)C[C@@H](C)[C@@H](CN(C)C(=O)Nc1ccc3c(c1)OCO3)O2 | 9.22
29 | O=C(N/N=C/c1ccc(Oc2ccccc2)cc1)c1ccccn1 | 4.62
30 | COC(=O)CCCCCCC(=O)N/N=C/c1c(Cl)cc(OC)c(OC)c1Cl | 2.23
31 | C[C@H]1CN([C@@H](C)CO)C(=O)c2cccc(NS(=O)(=O)c3cn(C)cn3)c2O[C@@H]1CN(C)C(=O)Nc1ccc(F)cc1 | 11.3
32 | COc1ccc(NC(=O)N(C)C[C@@H]2Oc3ccc(NC(=O)Cn4cnnn4)cc3C(=O)N([C@H](C)CO)C[C@@H]2C)cc1 | 6.28
33 | COc1cc(/C=C/C=N/NC(=O)CCCCCC(=O)Nc2ccccc2O)ccc1O | -1.89
34 | C[C@@H]1CN([C@@H](C)CO)C(=O)c2cc(NS(=O)(=O)c3cccs3)ccc2O[C@@H]1CN(C)S(=O)(=O)c1ccc(F)cc1 | -0.641
35 | COc1ccc(NC(=O)N(C)C[C@H]2Oc3ccc(NC(=O)NC(C)C)cc3CC(=O)N([C@H](C)CO)C[C@H]2C)cc1 | 14
36 | CNC[C@H]1OCCCC[C@@H](C)Oc2ccc(NC(=O)Cc3ccccc3)cc2C(=O)N([C@H](C)CO)C[C@@H]1C | -7.6
37 | C[C@H]1CN([C@@H](C)CO)C(=O)c2cc(NC(=O)C3CCCCC3)ccc2O[C@H]1CN(C)S(=O)(=O)c1cn(C)cn1 | 2.64
